Reference: article PMC3264876 (Pharmaceutical Research, 2011)

Test: Nonsink release testing in MFDS
Assay type: physicochemical
Procedure, shortened: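 Nanoparticle or bulk crystalline suspensions (nanoparticles at about 6 mg/mL solids, various drug loadings) diluted to 40 μgA/mL in MFDS. MFDS: 7.3 mM NaTC, 1.4 mM POPC, phosphate/NaCl, pH 6.5, 290 mOsm. Stirred at 60 rpm. Duplicate aliquots per time point spun through 100-kDa MWCO filters, 12,000 rpm, 5 min. Free drug is dissolved plus micellar; split estimated from micelle partition coefficient and micelle volume fraction.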

equilibrium partition coefficient into bile-salt micelles (MFDS): approximately 1,000 | maximum concentration in MFDS (dissolved plus in bile-salt micelles) (MFDS pH 6.5, dose 40 μgA/mL): 16 µg/mL | time to reach maximum concentration in MFDS (MFDS, 40 μgA/mL): at least 1 h | concentration of celecoxib in bile-salt micelles (MFDS, equilibrium): about 13.5 μg/mL | dissolved celecoxib concentration at equilibrium (MFDS, from micelle partition coefficient and 0.5% micelle volume): approximately 2.5 μg/mL
SMILES: Cc1ccc(-c2cc(C(F)(F)F)nn2-c2ccc(S(N)(=O)=O)cc2)cc1 [celecoxib]
